Laboratory results from ChEMBL document CHEMBL2390952, “Novel triazolo-pyrrolopyridines as inhibitors of Janus kinase 1” (Bioorg Med Chem Lett, 2013).

Species on record: Homo sapiens
Experiment: Selectivity ratio of Ki for JAK3 (unknown origin) to Ki for JAK1 (unknown origin)
Settings: not given

Row | Ratio Ki | Compound
1 | > 10 | CC1(n2nnc3cnc4[nH]ccc4c32)CCN(S(C)(=O)=O)CC1
2 | > 10 | N#CCC(=O)N1CCC[C@@H](n2nnc3cnc4[nH]ccc4c32)C1

Tested on: not listed separately
Experiment: Lipophilicity, log D of the compound at pH 7.2
Assay type: physicochemical
Settings: buffer
How it was run: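 Log D determined experimentally at pH 7.2.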

Row | Compound | logD
3 | N[C@H]1CC[C@H](n2nnc3cnc4[nH]ccc4c32)CC1 | -0.24
4 | CC1(n2nnc3cnc4[nH]ccc4c32)CCN(S(C)(=O)=O)CC1 | 1.5

Now from value to compound:

Row | logD | Compound
5 | 1.05 | N#CCCN[C@H]1CC[C@H](n2nnc3cnc4[nH]ccc4c32)CC1
6 | 1.12 | N#CCCN1CCC(n2nnc3cnc4[nH]ccc4c32)CC1
7 | 0.6 | N#CCC(=O)N1CCC[C@@H](n2nnc3cnc4[nH]ccc4c32)C1

Tested on: not listed separately
Experiment: Cmax in Sprague-Dawley rat at 5 mg/kg, po
Assay type: ADME, organism-based
Parameters: dose 5 mg/kg, route oral
Settings: in vivo
How it was run: (§1)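 Rat pharmacokinetics given as mean profiles from three animals. Values normalized to 1 mg/kg iv and 5 mg/kg po. Clearance is plasma clearance after iv dosing.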

Row | Cmax | Compound
8 | 900 nM | N#CCCN[C@H]1CC[C@H](n2nnc3cnc4[nH]ccc4c32)CC1
9 | 4900 nM | N#CCCN1CCC(n2nnc3cnc4[nH]ccc4c32)CC1
10 | 700 nM | CC1(n2nnc3cnc4[nH]ccc4c32)CCN(S(C)(=O)=O)CC1
11 | 400 nM | N#CCC(=O)N1CCC[C@@H](n2nnc3cnc4[nH]ccc4c32)C1

Tested on: not listed separately
Experiment: Oral bioavailability in Sprague-Dawley rat at 5 mg/kg
Assay type: ADME, organism-based
Settings: in vivo
How it was run: as §1

Row | bioavailability | Compound
12 | 44% | N#CCCN[C@H]1CC[C@H](n2nnc3cnc4[nH]ccc4c32)CC1
13 | 28% | N#CCCN1CCC(n2nnc3cnc4[nH]ccc4c32)CC1
14 | 82% | CC1(n2nnc3cnc4[nH]ccc4c32)CCN(S(C)(=O)=O)CC1
15 | 41% | N#CCC(=O)N1CCC[C@@H](n2nnc3cnc4[nH]ccc4c32)C1

Species on record: Homo sapiens
Experiment: Selectivity ratio of Ki for TYK2 (unknown origin) to Ki for JAK1 (unknown origin)
Settings: not given

Row | Ratio Ki | Compound
16 | > 10 | CC1(n2nnc3cnc4[nH]ccc4c32)CCN(S(C)(=O)=O)CC1
17 | > 10 | N#CCC(=O)N1CCC[C@@H](n2nnc3cnc4[nH]ccc4c32)C1

Target: T1, Tyrosine-protein kinase JAK1 (Homo sapiens, UniProt P23458)
Experiment: Inhibition of JAK1 (unknown origin)
Settings: not given

T1 sequence (P23458 whole entry): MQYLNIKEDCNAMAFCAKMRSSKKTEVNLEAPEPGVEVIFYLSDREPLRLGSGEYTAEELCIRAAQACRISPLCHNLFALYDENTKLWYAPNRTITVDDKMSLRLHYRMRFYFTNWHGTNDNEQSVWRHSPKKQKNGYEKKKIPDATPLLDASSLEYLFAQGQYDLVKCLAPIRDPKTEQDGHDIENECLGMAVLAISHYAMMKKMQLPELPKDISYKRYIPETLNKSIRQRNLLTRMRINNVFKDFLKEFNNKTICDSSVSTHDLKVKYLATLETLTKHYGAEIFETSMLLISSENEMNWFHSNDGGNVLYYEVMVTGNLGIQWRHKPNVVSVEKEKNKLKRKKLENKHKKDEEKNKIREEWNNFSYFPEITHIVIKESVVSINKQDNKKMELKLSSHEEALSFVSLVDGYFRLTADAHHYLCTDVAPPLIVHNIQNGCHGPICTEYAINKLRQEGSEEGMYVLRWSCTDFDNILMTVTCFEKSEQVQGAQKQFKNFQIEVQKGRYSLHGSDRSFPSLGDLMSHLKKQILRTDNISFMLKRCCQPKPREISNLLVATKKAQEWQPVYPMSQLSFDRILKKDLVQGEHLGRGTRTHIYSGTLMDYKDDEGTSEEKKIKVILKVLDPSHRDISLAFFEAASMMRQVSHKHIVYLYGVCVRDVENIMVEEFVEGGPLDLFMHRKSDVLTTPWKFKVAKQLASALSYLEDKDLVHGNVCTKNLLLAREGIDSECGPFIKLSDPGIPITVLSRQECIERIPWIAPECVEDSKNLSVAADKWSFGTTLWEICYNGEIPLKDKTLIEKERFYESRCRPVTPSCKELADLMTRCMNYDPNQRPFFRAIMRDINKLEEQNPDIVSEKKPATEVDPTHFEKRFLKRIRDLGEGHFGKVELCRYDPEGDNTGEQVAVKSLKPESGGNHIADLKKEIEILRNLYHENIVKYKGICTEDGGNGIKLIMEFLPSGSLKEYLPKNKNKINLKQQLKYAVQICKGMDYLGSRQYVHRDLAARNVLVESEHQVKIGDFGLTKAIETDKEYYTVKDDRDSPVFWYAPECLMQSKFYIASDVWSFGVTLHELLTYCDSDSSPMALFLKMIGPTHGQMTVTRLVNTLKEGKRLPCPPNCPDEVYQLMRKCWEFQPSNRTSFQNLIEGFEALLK

Row | Ki | Compound
18 | 2.1 nM | N#CCCN1CCC(n2nnc3cnc4[nH]ccc4c32)CC1
19 | 7.9 nM | CC1(n2nnc3cnc4[nH]ccc4c32)CCN(S(C)(=O)=O)CC1

Tested on: not listed separately
Experiment: Dissociation constant, pKa of the compound
Assay type: physicochemical
Settings: not given

Row | pKa | Compound
20 | 1.96 | N#CCC(=O)N1CCC[C@@H](n2nnc3cnc4[nH]ccc4c32)C1

Tested on: not listed separately
Experiment: AUC in Sprague-Dawley rat at 5 mg/kg, po
Assay type: ADME, organism-based
Parameters: dose 5 mg/kg, route oral
Settings: plasma
How it was run: as §1

Row | AUC | Compound
21 | 1.4 µM·h | N#CCCN[C@H]1CC[C@H](n2nnc3cnc4[nH]ccc4c32)CC1
22 | 1.8 µM·h | N#CCCN1CCC(n2nnc3cnc4[nH]ccc4c32)CC1
23 | 1 µM·h | CC1(n2nnc3cnc4[nH]ccc4c32)CCN(S(C)(=O)=O)CC1
24 | 1 µM·h | N#CCC(=O)N1CCC[C@@H](n2nnc3cnc4[nH]ccc4c32)C1

Species on record: Homo sapiens
Experiment: Selectivity ratio of Ki for JAK2 (unknown origin) to Ki for JAK1 (unknown origin)
Settings: not given
How it was run: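 Biochemical JAK enzyme assay giving Ki, reported as the arithmetic mean of at least three separate determinations. Selectivity is taken as JAK2 Ki divided by JAK1 Ki.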

Row | Ratio Ki | Compound
25 | 1.8 | N#CCCN1CCC(n2nnc3cnc4[nH]ccc4c32)CC1
26 | 6.7 | CC1(n2nnc3cnc4[nH]ccc4c32)CCN(S(C)(=O)=O)CC1

Target: Tyrosine-protein kinase JAK2 (Homo sapiens, UniProt O60674)
Experiment: Inhibition of JAK2 (unknown origin)
Settings: not given

Sequence of Tyrosine-protein kinase JAK2 (O60674 whole entry): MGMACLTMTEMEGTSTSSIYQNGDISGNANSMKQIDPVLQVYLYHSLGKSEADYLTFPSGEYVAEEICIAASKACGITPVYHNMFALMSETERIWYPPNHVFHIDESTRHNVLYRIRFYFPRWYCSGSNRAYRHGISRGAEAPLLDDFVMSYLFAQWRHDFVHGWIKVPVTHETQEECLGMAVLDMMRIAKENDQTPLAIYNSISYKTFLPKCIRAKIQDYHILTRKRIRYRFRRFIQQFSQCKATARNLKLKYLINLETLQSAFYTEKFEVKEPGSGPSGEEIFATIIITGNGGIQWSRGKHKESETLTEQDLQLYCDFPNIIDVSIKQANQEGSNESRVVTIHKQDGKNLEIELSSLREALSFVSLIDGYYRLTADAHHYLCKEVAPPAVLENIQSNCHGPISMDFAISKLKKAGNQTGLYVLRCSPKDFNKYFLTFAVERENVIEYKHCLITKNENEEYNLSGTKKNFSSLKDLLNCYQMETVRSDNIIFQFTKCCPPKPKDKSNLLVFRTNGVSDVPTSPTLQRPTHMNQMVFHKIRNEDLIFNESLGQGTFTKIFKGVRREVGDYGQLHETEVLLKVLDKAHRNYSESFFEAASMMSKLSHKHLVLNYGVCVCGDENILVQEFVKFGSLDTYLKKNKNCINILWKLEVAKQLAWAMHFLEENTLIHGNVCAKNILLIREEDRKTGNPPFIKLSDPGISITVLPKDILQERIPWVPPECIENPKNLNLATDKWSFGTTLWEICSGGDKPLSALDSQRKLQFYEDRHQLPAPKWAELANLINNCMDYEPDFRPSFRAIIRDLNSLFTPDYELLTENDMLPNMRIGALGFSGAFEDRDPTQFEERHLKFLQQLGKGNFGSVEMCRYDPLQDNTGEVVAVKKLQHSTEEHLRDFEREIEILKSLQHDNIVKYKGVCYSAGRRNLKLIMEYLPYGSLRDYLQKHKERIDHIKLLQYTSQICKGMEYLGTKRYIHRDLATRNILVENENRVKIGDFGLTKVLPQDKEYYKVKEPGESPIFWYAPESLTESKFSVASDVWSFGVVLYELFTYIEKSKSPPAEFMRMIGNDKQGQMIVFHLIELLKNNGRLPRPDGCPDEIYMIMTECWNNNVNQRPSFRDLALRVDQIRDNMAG

Row | Ki | Compound
27 | 3.7 nM | N#CCCN1CCC(n2nnc3cnc4[nH]ccc4c32)CC1
28 | 53 nM | CC1(n2nnc3cnc4[nH]ccc4c32)CCN(S(C)(=O)=O)CC1
29 | 3.8 nM | N#CCC(=O)N1CCC[C@@H](n2nnc3cnc4[nH]ccc4c32)C1

Target: T2, Serine/threonine-protein kinase D1 (Homo sapiens) (UniProt Q15139)
T2 sequence (whole entry): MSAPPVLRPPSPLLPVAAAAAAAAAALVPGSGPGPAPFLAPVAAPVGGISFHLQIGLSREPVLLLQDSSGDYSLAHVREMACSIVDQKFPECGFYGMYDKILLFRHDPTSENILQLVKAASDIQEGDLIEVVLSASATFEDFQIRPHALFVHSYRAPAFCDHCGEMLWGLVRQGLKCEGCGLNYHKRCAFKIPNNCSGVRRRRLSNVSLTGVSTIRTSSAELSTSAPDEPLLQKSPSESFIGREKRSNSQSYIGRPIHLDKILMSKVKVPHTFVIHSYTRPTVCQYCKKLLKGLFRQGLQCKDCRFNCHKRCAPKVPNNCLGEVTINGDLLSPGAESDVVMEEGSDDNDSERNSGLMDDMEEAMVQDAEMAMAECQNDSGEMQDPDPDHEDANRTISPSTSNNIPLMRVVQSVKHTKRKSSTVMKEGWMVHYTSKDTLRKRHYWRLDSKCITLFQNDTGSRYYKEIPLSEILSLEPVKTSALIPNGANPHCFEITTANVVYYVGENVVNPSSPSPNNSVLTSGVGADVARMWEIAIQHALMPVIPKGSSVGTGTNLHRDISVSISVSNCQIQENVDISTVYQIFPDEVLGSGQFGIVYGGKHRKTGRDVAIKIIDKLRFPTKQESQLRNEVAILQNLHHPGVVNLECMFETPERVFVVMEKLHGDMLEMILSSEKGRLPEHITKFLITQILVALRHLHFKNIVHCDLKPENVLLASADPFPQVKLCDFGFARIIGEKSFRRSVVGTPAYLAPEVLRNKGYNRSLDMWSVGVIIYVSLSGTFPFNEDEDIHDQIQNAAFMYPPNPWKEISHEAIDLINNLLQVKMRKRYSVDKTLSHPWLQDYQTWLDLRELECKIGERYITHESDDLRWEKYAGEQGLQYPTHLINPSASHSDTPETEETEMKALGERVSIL
Experiment: Inhibition of protein kinase D1 (unknown origin) relative to control
Settings: concentration not given here
How it was run: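 Kinase selectivity panel of 50 non-JAK kinases. […] Percent inhibition scored, and enzymes inhibited by more than 40% were counted.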

Row | inhibition | Compound
30 | 44% | N#CCCN[C@H]1CC[C@H](n2nnc3cnc4[nH]ccc4c32)CC1

Target: Non-receptor tyrosine-protein kinase TYK2 (Homo sapiens, UniProt P29597)
Experiment: Inhibition of TYK2 (unknown origin)
Settings: not given

Sequence of Non-receptor tyrosine-protein kinase TYK2 (P29597 whole entry): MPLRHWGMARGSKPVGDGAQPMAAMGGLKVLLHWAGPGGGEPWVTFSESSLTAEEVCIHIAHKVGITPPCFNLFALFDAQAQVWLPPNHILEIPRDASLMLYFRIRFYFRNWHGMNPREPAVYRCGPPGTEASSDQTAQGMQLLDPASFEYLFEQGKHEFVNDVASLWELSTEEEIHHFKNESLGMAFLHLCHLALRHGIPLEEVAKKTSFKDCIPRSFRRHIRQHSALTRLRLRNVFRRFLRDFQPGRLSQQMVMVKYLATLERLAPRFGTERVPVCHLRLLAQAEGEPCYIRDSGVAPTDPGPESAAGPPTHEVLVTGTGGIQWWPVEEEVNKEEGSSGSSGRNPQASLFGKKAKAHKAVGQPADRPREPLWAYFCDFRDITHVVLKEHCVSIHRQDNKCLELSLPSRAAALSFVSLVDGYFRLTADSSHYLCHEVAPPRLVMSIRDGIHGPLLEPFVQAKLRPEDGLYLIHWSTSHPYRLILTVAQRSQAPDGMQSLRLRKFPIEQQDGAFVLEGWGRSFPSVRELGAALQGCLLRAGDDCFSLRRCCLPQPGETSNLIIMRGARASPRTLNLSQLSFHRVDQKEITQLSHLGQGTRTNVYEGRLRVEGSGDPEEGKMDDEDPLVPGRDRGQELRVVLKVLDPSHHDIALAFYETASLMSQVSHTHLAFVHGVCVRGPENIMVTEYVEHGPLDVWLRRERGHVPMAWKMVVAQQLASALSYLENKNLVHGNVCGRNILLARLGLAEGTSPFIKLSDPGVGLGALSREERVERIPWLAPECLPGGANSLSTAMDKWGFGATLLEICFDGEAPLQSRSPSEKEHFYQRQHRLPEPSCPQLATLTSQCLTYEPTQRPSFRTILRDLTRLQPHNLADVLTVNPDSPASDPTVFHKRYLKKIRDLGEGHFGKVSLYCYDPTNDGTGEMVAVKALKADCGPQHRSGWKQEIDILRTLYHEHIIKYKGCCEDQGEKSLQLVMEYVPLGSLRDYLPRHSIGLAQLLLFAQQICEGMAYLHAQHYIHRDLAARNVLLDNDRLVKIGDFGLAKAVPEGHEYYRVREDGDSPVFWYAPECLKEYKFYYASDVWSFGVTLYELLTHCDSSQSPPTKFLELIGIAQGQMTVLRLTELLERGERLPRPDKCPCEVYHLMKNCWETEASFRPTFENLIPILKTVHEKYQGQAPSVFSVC

Row | Ki | Compound
31 | 234 nM | CC1(n2nnc3cnc4[nH]ccc4c32)CCN(S(C)(=O)=O)CC1
32 | 20 nM | N#CCC(=O)N1CCC[C@@H](n2nnc3cnc4[nH]ccc4c32)C1

Target: T1, Tyrosine-protein kinase JAK1
Experiment: Inhibition of JAK1-mediated STAT3 phosphorylation in IL6-induced human TF1 cells
Assay type: cell-based, TF-1
Settings: not given

Row | EC50 | Compound
33 | 138 nM | N#CCCN1CCC(n2nnc3cnc4[nH]ccc4c32)CC1
34 | 220 nM | CC1(n2nnc3cnc4[nH]ccc4c32)CCN(S(C)(=O)=O)CC1
35 | 114 nM | N#CCC(=O)N1CCC[C@@H](n2nnc3cnc4[nH]ccc4c32)C1

Tested on: not listed separately
Experiment: Half life in human liver microsomes
Assay type: ADME, Microsome
Settings: not given
How it was run: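 Half-life measured by incubation with in vitro preparations of human liver microsomes.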

Row | Compound | half-life
36 | N[C@H]1CC[C@H](n2nnc3cnc4[nH]ccc4c32)CC1 | 1.1 h
37 | CC1(n2nnc3cnc4[nH]ccc4c32)CCN(S(C)(=O)=O)CC1 | 32 h

More lines, now with the values ahead:

Row | half-life | Compound
38 | 2.3 h | N#CCCN[C@H]1CC[C@H](n2nnc3cnc4[nH]ccc4c32)CC1
39 | 1.9 h | N#CCCN1CCC(n2nnc3cnc4[nH]ccc4c32)CC1

Tested on: TF-1
Experiment: Selectivity ratio of EC50 for JAK2-mediated STAT5 phosphorylation in EPO-induced human TF1 cells to EC50 for JAK1-mediated STAT3 phosphorylation in IL6-induced human TF1 cells
Assay type: cell-based
Settings: not given

Row | Compound | Ratio EC50
40 | N#CCCN1CCC(n2nnc3cnc4[nH]ccc4c32)CC1 | 4.6
41 | CC1(n2nnc3cnc4[nH]ccc4c32)CCN(S(C)(=O)=O)CC1 | 15
42 | N#CCC(=O)N1CCC[C@@H](n2nnc3cnc4[nH]ccc4c32)C1 | 6.8

Tested on: not listed separately
Experiment: Apparent permeability from apical to basolateral side in MDCK cells
Assay type: ADME, cell-based, Canis lupus familiaris
Settings: dog
How it was run: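 MDCK cells grown in transwell culture. Apparent permeability measured in the apical-to-basolateral direction and reported as the arithmetic mean of at least two separate determinations.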

Row | Papp A→B | Compound
43 | 7.2 ×10⁻⁶ cm/s | N#CCCN[C@H]1CC[C@H](n2nnc3cnc4[nH]ccc4c32)CC1
44 | 17 ×10⁻⁶ cm/s | N#CCCN1CCC(n2nnc3cnc4[nH]ccc4c32)CC1
45 | 14 ×10⁻⁶ cm/s | CC1(n2nnc3cnc4[nH]ccc4c32)CCN(S(C)(=O)=O)CC1
46 | 3.7 ×10⁻⁶ cm/s | N#CCC(=O)N1CCC[C@@H](n2nnc3cnc4[nH]ccc4c32)C1

Target: T3, Tyrosine-protein kinase JAK3 (Homo sapiens, UniProt P52333)
T3 sequence (P52333 whole entry): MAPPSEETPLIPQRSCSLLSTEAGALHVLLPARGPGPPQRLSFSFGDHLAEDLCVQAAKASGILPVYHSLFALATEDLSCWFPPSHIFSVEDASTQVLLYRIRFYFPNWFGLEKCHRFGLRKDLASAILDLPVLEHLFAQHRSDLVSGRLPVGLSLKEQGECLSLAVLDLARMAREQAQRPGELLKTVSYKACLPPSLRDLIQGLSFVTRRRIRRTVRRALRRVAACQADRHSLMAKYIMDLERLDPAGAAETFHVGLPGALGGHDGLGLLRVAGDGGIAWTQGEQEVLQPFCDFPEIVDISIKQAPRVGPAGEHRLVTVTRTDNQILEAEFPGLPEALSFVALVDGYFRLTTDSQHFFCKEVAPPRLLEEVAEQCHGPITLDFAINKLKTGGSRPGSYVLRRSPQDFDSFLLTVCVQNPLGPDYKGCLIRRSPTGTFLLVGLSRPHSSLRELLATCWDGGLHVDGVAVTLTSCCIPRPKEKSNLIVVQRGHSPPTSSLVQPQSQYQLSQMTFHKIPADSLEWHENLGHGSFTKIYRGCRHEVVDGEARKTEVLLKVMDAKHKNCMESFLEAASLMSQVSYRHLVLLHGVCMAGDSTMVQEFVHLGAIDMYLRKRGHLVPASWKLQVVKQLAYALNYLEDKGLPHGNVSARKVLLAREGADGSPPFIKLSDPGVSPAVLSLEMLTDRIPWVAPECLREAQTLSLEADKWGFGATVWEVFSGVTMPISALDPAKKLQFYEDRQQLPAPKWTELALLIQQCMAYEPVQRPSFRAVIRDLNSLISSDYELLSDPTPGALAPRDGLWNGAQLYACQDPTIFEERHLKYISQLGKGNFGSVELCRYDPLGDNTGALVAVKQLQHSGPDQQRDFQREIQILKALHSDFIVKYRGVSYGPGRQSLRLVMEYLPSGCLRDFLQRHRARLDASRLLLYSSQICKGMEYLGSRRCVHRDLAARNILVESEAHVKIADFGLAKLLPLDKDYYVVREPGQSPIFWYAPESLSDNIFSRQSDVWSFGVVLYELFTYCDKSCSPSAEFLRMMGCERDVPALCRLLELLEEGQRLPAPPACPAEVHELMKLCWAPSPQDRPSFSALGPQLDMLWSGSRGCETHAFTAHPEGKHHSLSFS
Experiment: Inhibition of JAK3 (unknown origin)
Settings: not given

Row | Ki | Compound
47 | 122 nM | N#CCCN[C@H]1CC[C@H](n2nnc3cnc4[nH]ccc4c32)CC1
48 | 369 nM | CC1(n2nnc3cnc4[nH]ccc4c32)CCN(S(C)(=O)=O)CC1
49 | 24 nM | N#CCC(=O)N1CCC[C@@H](n2nnc3cnc4[nH]ccc4c32)C1

Tested on: not listed separately
Experiment: Clearance in Sprague-Dawley rat at 1 mg/kg, iv
Assay type: ADME, organism-based
Parameters: dose 1 mg/kg, route intravenous
Settings: in vivo
How it was run: as §1

Row | clearance | Compound
50 | 88 mL/min/kg | N#CCCN[C@H]1CC[C@H](n2nnc3cnc4[nH]ccc4c32)CC1
51 | 44 mL/min/kg | N#CCCN1CCC(n2nnc3cnc4[nH]ccc4c32)CC1
52 | 211 mL/min/kg | CC1(n2nnc3cnc4[nH]ccc4c32)CCN(S(C)(=O)=O)CC1
53 | 110 mL/min/kg | N#CCC(=O)N1CCC[C@@H](n2nnc3cnc4[nH]ccc4c32)C1
